This is an account of results in ChEMBL document CHEMBL1135838, “alpha(1)-Adrenoceptor agonists: the identification of novel alpha(1A )subtype selective 2'-heteroaryl-2-(phenoxymethyl)imidazolines” (Bioorg Med Chem Lett, 2002).

The structures appear in SMILES notation. Bounds are passed on as bounds.

In the first test the target is T1, Alpha-1B adrenergic receptor (Homo sapiens, UniProt P35368).
T1 sequence (P35368 whole entry): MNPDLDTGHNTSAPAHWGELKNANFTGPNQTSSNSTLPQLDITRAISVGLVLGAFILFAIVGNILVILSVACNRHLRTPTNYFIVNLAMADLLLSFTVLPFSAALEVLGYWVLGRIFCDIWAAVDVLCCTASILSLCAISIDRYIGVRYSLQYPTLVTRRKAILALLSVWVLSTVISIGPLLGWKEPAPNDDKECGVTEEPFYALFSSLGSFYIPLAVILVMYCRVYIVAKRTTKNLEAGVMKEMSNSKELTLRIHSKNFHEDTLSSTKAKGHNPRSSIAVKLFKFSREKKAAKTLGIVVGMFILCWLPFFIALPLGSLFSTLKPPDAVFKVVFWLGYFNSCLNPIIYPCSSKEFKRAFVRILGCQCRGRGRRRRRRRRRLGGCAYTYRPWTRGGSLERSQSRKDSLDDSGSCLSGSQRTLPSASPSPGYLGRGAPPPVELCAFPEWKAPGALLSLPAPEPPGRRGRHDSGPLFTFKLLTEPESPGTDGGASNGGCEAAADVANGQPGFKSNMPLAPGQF
Put plainly: Activation of recombinant human adrenergic, alpha-1B receptor expressed in rat-1 fibroblasts determined via calcium mobilization through Gq coupled PLC pathway. The format is functional. The procedure, abridged: (§1)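 Rat-1 fibroblasts stably expressing cloned human α1A (clone #137-12), α1B (clone #37-11) or α1D (clone #16-7) adrenoceptor were loaded with the Calcium Green calcium-sensitive dye. Gq/PLC-coupled calcium mobilization was read on a FLIPR. Eleven-point concentration–response curves, with a top concentration typically 5 μM, were normalized to the 40 μM phenylephrine response to give pEC50 and % efficacy. Values are the mean of ≥2 experiments.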
The EC50 is the midpoint of the concentration-response curve. For the molecule `Cc1ccc(-c2ccccc2OCC2=NCCN2)s1`, the 50% effective concentration (EC50) is above 100 µM.

For `Cc1cnsc1-c1ccccc1OCC1=NCCN1`, the EC50 was above 100 µM.

Take `c1ccc(-c2ccoc2)c(OCC2=NCCN2)c1`: the EC50 is 0.00501 µM.

`c1cncc(-c2ccccc2OCC2=NCCN2)c1`: the EC50 is 0.0794 µM.

On to `c1ccc(-c2nccs2)c(OCC2=NCCN2)c1`, for which the concentration giving a half-maximal response (EC50) is 0.02 µM.

Take `c1ccc(-c2ccccc2NCC2=NCCN2)cc1`: the EC50 was above 100 µM.

As to `Cc1ccnc(-c2ccccc2OCC2=NCCN2)c1`, the EC50 is above 100 µM.

Take `c1ccc(-c2cc[nH]n2)c(OCC2=NCCN2)c1`: the EC50 was 0.0794 µM.

Take `c1csc(-c2ccccc2OCC2=NCCN2)c1`: the 50% effective concentration (EC50) is 0.00398 µM.

Take `c1ccc(-c2ccccc2OCC2=NCCN2)cc1`: the EC50 is above 100 µM.

Consider `Cc1csc(-c2ccccc2OCC2=NCCN2)n1`, for which the EC50 is above 100 µM.

On to `c1cnc(-c2ccccc2OCC2=NCCN2)nc1`, for which the EC50 was above 100 µM.

For the molecule `Cc1cccc(-c2ccccc2OCC2=NCCN2)n1`, the EC50 is above 100 µM.

In the case of `c1ccc(-c2ccncc2)c(OCC2=NCCN2)c1`, the EC50 was above 100 µM.

A further test deals with T2, Alpha-1A adrenergic receptor (Homo sapiens, UniProt P35348).
T2 sequence (P35348 whole entry): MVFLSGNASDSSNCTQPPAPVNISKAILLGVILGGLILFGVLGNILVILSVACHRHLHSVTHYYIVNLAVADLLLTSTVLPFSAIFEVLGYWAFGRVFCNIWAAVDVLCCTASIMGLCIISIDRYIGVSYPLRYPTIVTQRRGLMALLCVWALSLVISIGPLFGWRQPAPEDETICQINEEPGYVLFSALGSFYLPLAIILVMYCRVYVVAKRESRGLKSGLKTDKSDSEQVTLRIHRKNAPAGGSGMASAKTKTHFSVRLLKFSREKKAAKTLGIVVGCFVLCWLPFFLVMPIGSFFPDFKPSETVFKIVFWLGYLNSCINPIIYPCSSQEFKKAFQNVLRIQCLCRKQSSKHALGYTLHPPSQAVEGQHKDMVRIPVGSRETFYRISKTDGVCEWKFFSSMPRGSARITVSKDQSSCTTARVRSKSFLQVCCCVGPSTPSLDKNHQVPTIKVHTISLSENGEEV
Put plainly: Binding affinity of compound towards Alpha-1A adrenergic receptor using membranes prepared from Rat-1 fibroblasts expressing human Alpha-1A adrenergic receptor. The method in brief: (§2)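 Radioligand binding was run on membranes from Rat-1 fibroblasts expressing human α1A, α1B or α1D adrenoceptor. Affinity is reported as pIC50 (±SEM), the mean of at least two experiments.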
Broadly, the IC50 is the concentration needed to halve the response being measured. For the molecule `c1cncc(-c2ccccc2OCC2=NCCN2)c1`, the IC50 was 0.0501 µM.

Turning to `Cc1ccnc(-c2ccccc2OCC2=NCCN2)c1`, the IC50 was 1.29 µM.

Molecule `c1ccc(-c2ccccc2OCC2=NCCN2)cc1` showed an IC50 of 0.0275 µM.

For another test, the target named is T3, Alpha-1D adrenergic receptor (Homo sapiens) (UniProt P25100).
T3 sequence (whole entry): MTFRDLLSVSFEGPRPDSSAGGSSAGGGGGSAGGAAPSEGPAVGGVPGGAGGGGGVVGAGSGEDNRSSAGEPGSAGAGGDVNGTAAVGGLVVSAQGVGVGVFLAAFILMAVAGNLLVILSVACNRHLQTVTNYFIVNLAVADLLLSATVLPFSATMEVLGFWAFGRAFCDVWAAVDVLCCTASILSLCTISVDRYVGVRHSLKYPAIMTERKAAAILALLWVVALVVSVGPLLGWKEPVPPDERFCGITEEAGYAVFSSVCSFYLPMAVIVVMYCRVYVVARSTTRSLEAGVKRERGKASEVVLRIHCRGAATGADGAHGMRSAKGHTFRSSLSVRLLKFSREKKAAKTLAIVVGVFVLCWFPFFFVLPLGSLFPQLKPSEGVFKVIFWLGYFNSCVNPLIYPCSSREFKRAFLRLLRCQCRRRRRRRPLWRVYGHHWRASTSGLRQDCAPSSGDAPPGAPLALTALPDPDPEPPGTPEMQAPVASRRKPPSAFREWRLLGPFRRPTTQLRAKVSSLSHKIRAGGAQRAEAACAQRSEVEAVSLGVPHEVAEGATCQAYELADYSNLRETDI
Put plainly: Ability to activate human alpha-1D receptor expressed in rat-1 fibroblasts as calcium mobilization through Gq coupled PLC pathway relative to phenylephrine response. It is filed as functional. The method in brief:
as §1
On the technique in general: A change in cytosolic calcium serves as a functional read-out for many receptors and channels.
As to `c1ccc(-c2ccoc2)c(OCC2=NCCN2)c1`, the Max turned out to be 126%.

For `c1cncc(-c2ccccc2OCC2=NCCN2)c1`, the Max turned out to be 38%.

`c1ccc(-c2nccs2)c(OCC2=NCCN2)c1`: the Max was found to be 113%.

As for `c1ccc(-c2ccccc2NCC2=NCCN2)cc1`, the Max was 20%.

Turning to `c1csc(-c2ccccc2OCC2=NCCN2)c1`, the Max is 93%.

For a further test, the target named is T1, Alpha-1B adrenergic receptor. In words: Binding affinity of compound towards human Alpha-1B adrenergic receptor expressed in rat fibroblast membranes. The format is cell membranes, Membrane. The procedure, abridged:
as §2
The molecule `c1cncc(-c2ccccc2OCC2=NCCN2)c1` showed an IC50 of 1.29 µM.

The molecule `Cc1ccnc(-c2ccccc2OCC2=NCCN2)c1` showed a concentration for half-maximal inhibition (IC50) of 2.45 µM.

`c1ccc(-c2ccccc2OCC2=NCCN2)cc1`: the IC50 is 0.741 µM.

The target in a further test is T4, Alpha-1D adrenergic receptor (Homo sapiens, UniProt P25100).
T4 sequence (P25100 whole entry): T3 sequence (whole entry)
In words: Binding affinity of compound towards human Alpha-1D adrenergic receptor expressed in rat-1 fibroblast membranes. The format is cell membranes. The procedure, abridged:
as §2
As for `c1cncc(-c2ccccc2OCC2=NCCN2)c1`, the IC50 was 0.257 µM.

The molecule `Cc1ccnc(-c2ccccc2OCC2=NCCN2)c1` had an IC50 of 1.41 µM.

On to `c1ccc(-c2ccccc2OCC2=NCCN2)cc1`, for which the IC50 is 0.324 µM.

The target in a further test is T4, Alpha-1D adrenergic receptor. Put plainly: Activation of recombinant human adrenergic, alpha-1D receptor expressed in rat-1 fibroblasts assayed via calcium mobilization through Gq coupled PLC pathway. It is filed as functional. The method in brief:
as §1
For the molecule `Cc1ccc(-c2ccccc2OCC2=NCCN2)s1`, the EC50 is above 100 µM.

As to `Cc1cnsc1-c1ccccc1OCC1=NCCN1`, the EC50 was above 100 µM.

As for `c1ccc(-c2ccoc2)c(OCC2=NCCN2)c1`, the EC50 was 0.00501 µM.

In the case of `c1cncc(-c2ccccc2OCC2=NCCN2)c1`, the EC50 was 0.158 µM.

`c1ccc(-c2nccs2)c(OCC2=NCCN2)c1`: the EC50 was 0.0316 µM.

With `c1ccc(-c2ccccc2NCC2=NCCN2)cc1`, the EC50 is 0.794 µM.

Regarding `Cc1ccnc(-c2ccccc2OCC2=NCCN2)c1`, the EC50 was above 100 µM.

For `c1ccc(-c2cc[nH]n2)c(OCC2=NCCN2)c1`, the EC50 was above 100 µM.

For `c1csc(-c2ccccc2OCC2=NCCN2)c1`, the EC50 is 0.0158 µM.

Take `c1ccc(-c2ccccc2OCC2=NCCN2)cc1`: the EC50 was above 100 µM.

Regarding `Cc1csc(-c2ccccc2OCC2=NCCN2)n1`, the EC50 is above 100 µM.

In the case of `c1cnc(-c2ccccc2OCC2=NCCN2)nc1`, the EC50 is above 100 µM.

In the case of `Cc1cccc(-c2ccccc2OCC2=NCCN2)n1`, the concentration for a half-maximal effect (EC50) is above 100 µM.

As for `c1ccc(-c2ccncc2)c(OCC2=NCCN2)c1`, the EC50 was above 100 µM.

The next test concerns the target T2, Alpha-1A adrenergic receptor. In words: Activation of recombinant human adrenergic,alpha-1A receptor expressed in rat-1 fibroblasts determined via calcium mobilization through Gq coupled PLC pathway. It is filed as functional. The procedure, abridged: as §1
As for `Cc1ccc(-c2ccccc2OCC2=NCCN2)s1`, the EC50 is 0.0251 µM.

On to `Cc1cnsc1-c1ccccc1OCC1=NCCN1`, for which the EC50 is 0.0126 µM.

As for `c1ccc(-c2ccoc2)c(OCC2=NCCN2)c1`, the EC50 was 0.000501 µM.

For the molecule `c1cncc(-c2ccccc2OCC2=NCCN2)c1`, the EC50 is 0.002 µM.

Turning to `c1ccc(-c2nccs2)c(OCC2=NCCN2)c1`, the EC50 was 0.00251 µM.

`c1ccc(-c2ccccc2NCC2=NCCN2)cc1`: the EC50 was 0.00794 µM.

Take `Cc1ccnc(-c2ccccc2OCC2=NCCN2)c1`: the 50% effective concentration (EC50) was above 100 µM.

For `c1ccc(-c2cc[nH]n2)c(OCC2=NCCN2)c1`, the EC50 is 0.00501 µM.

For the molecule `c1csc(-c2ccccc2OCC2=NCCN2)c1`, the 50% effective concentration (EC50) is 0.001 µM.

Turning to `c1ccc(-c2ccccc2OCC2=NCCN2)cc1`, the EC50 is 0.00316 µM.

On to `Cc1csc(-c2ccccc2OCC2=NCCN2)n1`, for which the EC50 was 0.0251 µM.

As for `c1cnc(-c2ccccc2OCC2=NCCN2)nc1`, the EC50 was 1.26 µM.

For `Cc1cccc(-c2ccccc2OCC2=NCCN2)n1`, the EC50 was 0.126 µM.

In the case of `c1ccc(-c2ccncc2)c(OCC2=NCCN2)c1`, the EC50 is above 100 µM.

A further test concerns the target T5, Alpha-1B adrenergic receptor (Homo sapiens) (UniProt P35368).
T5 sequence (whole entry): T1 sequence (P35368 whole entry)
Put plainly: Activation of human alpha-1B receptor expressed in rat-1 fibroblasts by calcium mobilization of Gq coupled PLC as percent phenylephrine (40 uM) response. It is filed as functional. The procedure, abridged:
as §1
For `c1ccc(-c2ccoc2)c(OCC2=NCCN2)c1`, the Max was determined as 111%.

Regarding `c1cncc(-c2ccccc2OCC2=NCCN2)c1`, the Max was determined as 111%.

`c1ccc(-c2nccs2)c(OCC2=NCCN2)c1`: the Max was determined as 100%.

In the case of `c1ccc(-c2cc[nH]n2)c(OCC2=NCCN2)c1`, the Max turned out to be 39%.

In the case of `c1csc(-c2ccccc2OCC2=NCCN2)c1`, the Max worked out at 112%.

A further test addresses T6, Alpha-1A adrenergic receptor (Homo sapiens) (UniProt P35348).
T6 sequence (whole entry): T2 sequence (P35348 whole entry)
Put plainly: Ability to activate cloned human alpha-1A receptor expressed in rat-1 fibroblasts via calcium mobilization through Gq coupled PLC pathway expressed as percent of phenylephrine (40 uM) response. The format is functional. The procedure, abridged: as §1
`Cc1ccc(-c2ccccc2OCC2=NCCN2)s1`: the Max stood at 97%.

With `Cc1cnsc1-c1ccccc1OCC1=NCCN1`, the Max was 104%.

On to `c1ccc(-c2ccoc2)c(OCC2=NCCN2)c1`, for which the Max worked out at 104%.

On to `c1cncc(-c2ccccc2OCC2=NCCN2)c1`, for which the Max amounted to 109%.

Turning to `c1ccc(-c2nccs2)c(OCC2=NCCN2)c1`, the Max worked out at 102%.

For the molecule `c1ccc(-c2ccccc2NCC2=NCCN2)cc1`, the Max worked out at 101%.

With `c1ccc(-c2cc[nH]n2)c(OCC2=NCCN2)c1`, the Max was determined as 119%.

For `c1csc(-c2ccccc2OCC2=NCCN2)c1`, the Max is 101%.

As to `Cc1csc(-c2ccccc2OCC2=NCCN2)n1`, the Max was found to be 104%.

For the molecule `c1cnc(-c2ccccc2OCC2=NCCN2)nc1`, the Max was determined as 90%.

As for `Cc1cccc(-c2ccccc2OCC2=NCCN2)n1`, the Max is 80%.
